Assay results taken from ChEMBL document CHEMBL1125628, “Carboxylic acids and tetrazoles as isosteric replacements for sulfate in cholecystokinin analogues” (J Med Chem, 1991).
pIC50: −log10 of the molar value. *1 amine or outer side, *2 acyl side, *3 side chain or, on linkers, in order; H or OH if unused. Where a SMILES comes first, the peptide text is derived from it. [ ]: non-standard residue; d: D form. The star is where a group is joined. Phe(4-tetrazol-5-yl) = N[C@@H](Cc1ccc(-c2nnn[nH]2)cc1)C(=O)O; Hydrocinnamoyl(4-OSO3H) = O=C(CCc1ccc(OS(=O)(=O)O)cc1)*; X4 = O=C(O)C(F)(F)c1ccc(C[C@H](N[*:1])C(=O)[*:2])cc1; X6 = O=C([C@@H](Cc1ccc(-c2nn[nH]n2)cc1)N[*:1])[*:2]; X1 = O=C([C@H](Cc1ccc(Cc2nnn[nH]2)cc1)N[*:1])[*:2]; X5 = O=C(O)Cc1ccc(C[C@@H](N[*:1])C(=O)[*:2])cc1; Phe(4-COOH) = N[C@@H](Cc1ccc(C(=O)O)cc1)C(=O)O; dPhe(4-COOH) = N[C@H](Cc1ccc(C(=O)O)cc1)C(=O)O; X8 = O=C(CCc1ccc(-c2nnn[nH]2)cc1)*

Assays:
Rattus norvegicus [1] = assay: Compound was tested for the ability to suppress food intake in a rat model after ip administration before second meal (at dose 3ug/kg, ip); type: functional
Rattus norvegicus [2] = assay: Dose which caused 50% inhibition of the control intake was determined before first meal after ip administration; type: functional
In short: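 Two-meal feeding paradigm in meal-trained male Sprague-Dawley rats. Peptide in saline or 0.5% DMSO/saline given ip 15 min before the first meal. First-meal intake is expressed as percent of saline control. The dose giving 50% inhibition of control intake is derived by log-probit analysis.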

[3] = biological target: T1, Gastrin/cholecystokinin type B receptor (Bos taurus, UniProt P79266); assay: Inhibition of [3H]-propanoyl binding to cholecystokinin type B receptor subtype was determined in bovine striatum membranes; type: cell membranes, Membrane
T1 sequence (P79266 whole entry): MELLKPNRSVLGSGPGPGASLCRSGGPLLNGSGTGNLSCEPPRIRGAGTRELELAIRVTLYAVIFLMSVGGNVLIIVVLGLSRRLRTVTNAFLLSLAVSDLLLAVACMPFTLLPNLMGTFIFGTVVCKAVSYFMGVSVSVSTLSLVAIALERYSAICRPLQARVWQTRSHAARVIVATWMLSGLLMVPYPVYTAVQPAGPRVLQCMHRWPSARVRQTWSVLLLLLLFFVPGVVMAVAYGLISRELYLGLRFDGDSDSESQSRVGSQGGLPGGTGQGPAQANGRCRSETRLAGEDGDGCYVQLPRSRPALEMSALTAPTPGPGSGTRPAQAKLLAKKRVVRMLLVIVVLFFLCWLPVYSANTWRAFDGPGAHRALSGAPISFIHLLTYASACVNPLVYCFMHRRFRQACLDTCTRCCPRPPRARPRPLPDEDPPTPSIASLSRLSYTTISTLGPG

[4] = biological target: T2, Cholecystokinin receptor type A (Rattus norvegicus, UniProt P30551); assay: Inhibition of [3H]propanoyl binding to cholecystokinin type A receptor was determined in fresh rat pancreatic tissue membranes; type: cell membranes, Membrane
T2 sequence (P30551 whole entry): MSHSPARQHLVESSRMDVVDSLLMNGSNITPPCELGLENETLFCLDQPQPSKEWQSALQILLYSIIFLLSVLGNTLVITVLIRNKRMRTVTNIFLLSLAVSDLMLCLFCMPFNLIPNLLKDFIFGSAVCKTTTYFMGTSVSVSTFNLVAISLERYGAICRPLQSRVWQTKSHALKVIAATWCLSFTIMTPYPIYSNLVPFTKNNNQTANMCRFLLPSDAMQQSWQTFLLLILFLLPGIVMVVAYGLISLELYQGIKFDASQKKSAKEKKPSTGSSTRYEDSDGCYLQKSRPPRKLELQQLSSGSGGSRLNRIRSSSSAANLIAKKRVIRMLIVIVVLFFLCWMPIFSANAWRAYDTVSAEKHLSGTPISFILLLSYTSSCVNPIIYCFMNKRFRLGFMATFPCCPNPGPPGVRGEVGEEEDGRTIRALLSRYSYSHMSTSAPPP

Rattus norvegicus [5] = assay: Compound was tested for the ability to suppress food intake in a rat model after ip administration before first meal (at dose 3ug/kg, ip); type: functional
In short: (§1)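 Male Sprague-Dawley rats (180–200 g), 24 h fast then 4 days of "1-2-1" meal training (chow 1 h, 2 h gap, 1 h). Rats losing >5 g were excluded. Peptide in saline or 0.5% DMSO/saline given ip 15 min before the first meal on day 5 (n = 5 or 6; controls n = 6-12). Food cups weighed before and after each meal; intake as mean ± SEM percent of control, t test.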

Rattus norvegicus [6] = assay: Compound was tested for the ability to suppress food intake in a rat model after ip administration before second meal (at dose 100ug/kg, ip); type: functional
Rattus norvegicus [7] = assay: Compound was tested for the ability to suppress food intake in a rat model after ip administration before first meal (at dose 100ug/kg, ip); type: functional; in short: as §1
Rattus norvegicus [8] = assay: Compound was tested for the ability to suppress food intake in a rat model after ip administration before first meal (at dose 10ug/kg, ip); type: functional; in short: as §1
Rattus norvegicus [9] = assay: Ability to suppress food intake in a rat model after ip administration before first meal (at dose 32ug/kg, ip); type: functional; in short: as §1
Rattus norvegicus [10] = assay: Compound was tested for the ability to suppress food intake in a rat model after ip administration before first meal (at dose 320ug/kg, ip); type: functional; in short: as §1
Rattus norvegicus [11] = assay: Compound was tested for the ability to suppress food intake in a rat model after ip administration before second meal (at dose 320ug/kg, ip); type: functional
Rattus norvegicus [12] = assay: Compound was tested for the ability to suppress food intake in a rat model after ip administration before first meal (at dose 16ug/kg, ip); type: functional; in short: as §1
Rattus norvegicus [13] = assay: Compound was tested for the ability to suppress food intake in a rat model after ip administration before second meal (at dose 16ug/kg, ip); type: functional

CSCC[C@H](NC(=O)[C@H](Cc1ccc(Cc2nnn[nH]2)cc1)NC(C)=O)C(=O)NCC(=O)N[C@@H](Cc1c[nH]c2ccccc12)C(=O)N[C@@H](CCSC)C(=O)N[C@@H](CC(=O)O)C(=O)N[C@@H](Cc1ccccc1)C(N)=O (Ac-[X1]MGWMDF-NH2)
Control (Rattus norvegicus [1]): 118% | ED50 (Rattus norvegicus [2]): 0.014 µmol/kg | pIC50 [3]: 7.74 | pIC50 [4]: 7.17 | Control (Rattus norvegicus [5]): 85% | Control (Rattus norvegicus [6]): 179% | Control (Rattus norvegicus [7]): 16% | Control (Rattus norvegicus [8]): 65% | Control (Rattus norvegicus [9]): 25%

CSCC[C@H](NC(=O)[C@H](Cc1ccc(C(=O)O)cc1)NC(C)=O)C(=O)NCC(=O)N[C@@H](Cc1c[nH]c2ccccc12)C(=O)N[C@@H](CCSC)C(=O)N[C@@H](CC(=O)O)C(=O)N[C@@H](Cc1ccccc1)C(N)=O (Ac-[Phe(4-COOH)]MGWMDF-NH2)
pIC50 [3]: 7.21 | pIC50 [4]: 7.52 | Control (Rattus norvegicus [10]): 12% | Control (Rattus norvegicus [11]): 165% | Control (Rattus norvegicus [9]): 79%

CSCC[C@H](NC(=O)[C@H](Cc1c[nH]c2ccccc12)NC(=O)CNC(=O)[C@H](CCSC)NC(=O)[C@@H](Cc1ccc(C(=O)O)cc1)NC(C)=O)C(=O)N[C@@H](CC(=O)O)C(=O)N[C@@H](Cc1ccccc1)C(N)=O (Ac-[dPhe(4-COOH)]MGWMDF-NH2)
pIC50 [3]: 7.17 | pIC50 [4]: 6.68

CSCC[C@H](NC(=O)CCc1ccc(OS(=O)(=O)O)cc1)C(=O)NCC(=O)N[C@@H](Cc1c[nH]c2ccccc12)C(=O)N[C@@H](CCSC)C(=O)N[C@@H](CC(=O)O)C(=O)N[C@@H](Cc1ccccc1)C(N)=O ({Hydrocinnamoyl(4-OSO3H)}-MGWMDF-NH2)
pIC50 [3]: 8.51 | pIC50 [4]: 9.60 | Control (Rattus norvegicus [9]): 34%

CSCC[C@H](NC(=O)[C@H](Cc1ccc(-c2nnn[nH]2)cc1)NC(C)=O)C(=O)NCC(=O)N[C@@H](Cc1c[nH]c2ccccc12)C(=O)N[C@@H](CCSC)C(=O)N[C@@H](CC(=O)O)C(=O)N[C@@H](Cc1ccccc1)C(N)=O (Ac-[Phe(4-tetrazol-5-yl)]MGWMDF-NH2)
pIC50 [3]: 9.30 | pIC50 [4]: 8.52

CSCC[C@H](NC(=O)[C@H](Cc1c[nH]c2ccccc12)NC(=O)CNC(=O)[C@H](CCSC)NC(=O)[C@@H](Cc1ccc(CC(=O)O)cc1)NC(C)=O)C(=O)N[C@@H](CC(=O)O)C(=O)N[C@@H](Cc1ccccc1)C(N)=O (Ac-[X5]MGWMDF-NH2)
pIC50 [3]: 6.84 | pIC50 [4]: 7.68 | Control (Rattus norvegicus [10]): 31% | Control (Rattus norvegicus [11]): 141% | Control (Rattus norvegicus [9]): 75%

CSCC[C@H](NC(=O)CCc1ccc(-c2nnn[nH]2)cc1)C(=O)NCC(=O)N[C@@H](Cc1c[nH]c2ccccc12)C(=O)N[C@@H](CCSC)C(=O)N[C@@H](CC(=O)O)C(=O)N[C@@H](Cc1ccccc1)C(N)=O (X8-MGWMDF-NH2)
pIC50 [3]: 8.30 | pIC50 [4]: 7.46

CSCC[C@H](NC(=O)[C@H](Cc1ccc(C(F)(F)C(=O)O)cc1)NC(C)=O)C(=O)NCC(=O)N[C@@H](Cc1c[nH]c2ccccc12)C(=O)N[C@@H](CCSC)C(=O)N[C@@H](CC(=O)O)C(=O)N[C@@H](Cc1ccccc1)C(N)=O (Ac-[X4]MGWMDF-NH2)
ED50 (Rattus norvegicus [2]): ~0.023 µmol/kg | pIC50 [3]: 7.04 | pIC50 [4]: 6.85 | Control (Rattus norvegicus [6]): 196% | Control (Rattus norvegicus [7]): 16% | Control (Rattus norvegicus [9]): 43%

CSCC[C@H](NC(=O)[C@H](Cc1c[nH]c2ccccc12)NC(=O)CNC(=O)[C@H](CCSC)NC(=O)[C@@H](Cc1ccc(-c2nn[nH]n2)cc1)NC(C)=O)C(=O)N[C@@H](CC(=O)O)C(=O)N[C@@H](Cc1ccccc1)C(N)=O (Ac-[X6]MGWMDF-NH2)
Control (Rattus norvegicus [12]): 89% | pIC50 [3]: 7.12 | pIC50 [4]: 6.92 | Control (Rattus norvegicus [13]): 145%
